# Rows were chosen to be rich in hits. Some 4.8% of all compounds tested hit in one or more screens of this group.
# NLRP3 yeast inh: blocks the NALP3 inflammasome reconstituted in yeast | hit rate 0.39% among 330,000 | Yeast reconstituted NLRP3/ASC/caspase-1, beta-gal luminescence, 24 h | inhibition, % at 10 µM;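 active = inhibition of 50% or more; inactive = inhibition below 50%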;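 also: plate controls were induced DMSO wells for no effect and uninduced yeast grown without galactose for full effect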
# UCH37 inh: blocks the human deubiquitinase UCH37; purified proteasome/UCH37, Ub-AMC cleavage fluorescence; inhibition, % (no concentration beside the values); AID 588478; hit rate 0.33% among 330,000; Q9Y5K5;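 active = mean inhibition over replicate wells above about 20%, limit read from the data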;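 also: 0% = compound-free wells with enzyme and 100% = wells lacking proteasome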
#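 Material: Human UCH37 enzyme supplied as purified proteasome complex | Schedule: 30 min compound-proteasome preincubation then 25 min substrate reaction, room temperature | Detection: AMC fluorescence from Ub-AMC cleavage, excitation 355 nm, emission 460 nm | Benchmarks: Wells without proteasome as full block, compound-free enzyme plus substrate as uninhibited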
# ALR H2O2 inh: inhibitors of human sulfhydryl oxidase ALR; purified ALR, DTT oxidation, H2O2 HRP-luminol luminescence; inhibition, % (test concentration not listed); hit rate 3.8% among 290,000;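 active = mean replicate inhibition above about 79%, with every replicate also reaching it, limit read from the data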
# NALP1 inh: blocks the NALP1 inflammasome reconstituted in yeast; S. cerevisiae NALP1/ASC/caspase-1 growth, X-gal OD620, 72 h; inhibition, % at 10 µM; hit rate 0.61% among 280,000; in the data active = inhibition mostly above about 24%, no sharp cut-off; inactive = mostly below about 32%
# ATG4B inhibitor: blocks human ATG4B protease cleavage of LC3 substrate; Q9Y4P1; ATG4B cleavage of LC3-PLA2, NBD-HPC fluorescence, 1 h; inhibition, % at 8.33 µM; hit rate 0.51% among 340,000; in the data active = inhibition above about 40%
# Target sequence (Q9Y4P1 whole entry, looked up): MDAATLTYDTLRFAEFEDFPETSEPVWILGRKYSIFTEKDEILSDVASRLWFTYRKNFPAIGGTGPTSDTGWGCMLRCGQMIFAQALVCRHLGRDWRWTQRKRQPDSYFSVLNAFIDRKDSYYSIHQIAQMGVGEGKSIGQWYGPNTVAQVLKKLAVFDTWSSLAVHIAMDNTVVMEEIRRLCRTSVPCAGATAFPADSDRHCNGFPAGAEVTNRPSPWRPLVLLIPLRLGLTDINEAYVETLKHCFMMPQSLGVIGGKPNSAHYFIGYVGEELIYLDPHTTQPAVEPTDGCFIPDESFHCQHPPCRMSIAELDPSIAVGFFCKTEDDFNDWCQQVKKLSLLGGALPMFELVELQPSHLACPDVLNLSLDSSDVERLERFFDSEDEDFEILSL
# Calb FLC: affects C. albicans growth with fluconazole; C. albicans CaCi-2 + fluconazole, Alamar Blue growth, 48 h; growth inhibition, % (test concentration not listed); hit rate 0.57% among 300,000;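 active = growth inhibition above about 58% in most replicates, limit read from the data, passing the limit was not always enough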;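 also: all wells also contain fluconazole at 8 µg/ml as a sub-toxic cotreatment; 0% = median of DMSO wells and 100% = median of geldanamycin control wells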
# ATG4B conf: confirmation of human ATG4B inhibitors; inhibition, % at 8.33 µM; hit rate 92% among 320; shares compounds with ATG4B inhibitor; AID 504757; ATG4B protease fluorescent substrate cleavage assay; in the data active = inhibition above about 39%
# PLA2 ctr: inhibits human PLA2, flagging false ATG4B inhibitors; inhibition, % at 8.33 µM; AID 588402; shares compounds with ATG4B inhibitor; purified PLA2, NBD-C6-HPC fluorescence, 45 min; hit rate 66% among 1,600; in the data active = inhibition above about 50%
# Target sequence (P04054 whole entry, looked up): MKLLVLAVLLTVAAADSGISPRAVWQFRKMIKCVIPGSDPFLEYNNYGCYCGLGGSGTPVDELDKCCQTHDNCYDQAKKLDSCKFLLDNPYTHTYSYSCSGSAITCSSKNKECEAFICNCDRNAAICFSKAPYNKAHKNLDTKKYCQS
# UCH37 reconfirm: confirmation of human UCH37 deubiquitinating enzyme inhibitors | inhibition, % at 20 µM | shares compounds with UCH37 inh | AID 624100 | hit rate 27% among 480 | Proteasome-bound UCH37, Ub-AMC cleavage fluorescence;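 active = average inhibition over replicates above about 50%, so the earlier screening hit is confirmed, limit read from the data; inactive = the rest, counted as false positives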;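 also: based on cleavage rate fitted by regression over a 30 min kinetic read; 0% = proteasome plus Ub-AMC and 100% = Ub-AMC without proteasome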
# * = called active by the depositor; nt = no result shown.
SMILES,NLRP3 yeast inh,UCH37 inh,ALR H2O2 inh,NALP1 inh,ATG4B inhibitor,Calb FLC,UCH37 reconfirm,others
O=C(CSc1ccccc1)N1CCC2(CC1)OCCO2,21,1,-10,31,-3,27,nt,
COC(=O)C1=C(c2ccc(OC(F)(F)F)cc2)C[C@@H]2CC[C@H]1N2C(=O)NCCOc1ccc(OC)cc1,18,49*,-1,nt,-11,nt,4,
COc1ccc(N2C(=O)/C(=C/c3ccc(N(C)C)o3)C(=O)NC2=S)cc1,30,25*,10,1,6,5,25,
Cc1cc(OCC(=O)NCC(O)c2ccccc2)c2c3c(c(=O)oc2c1)CCCC3 (stereo not drawn),6,-23,0,9,52*,-4,nt,PLA2 ctr=55*
Cn1c(O)c(C=NCCN2CCN(C(=O)Nc3ccccc3)CC2)c(=O)n(C)c1=O,19,3,-1,-10,-3,10,nt,
C[C@]12CCC3C(CC[C@H]4C[C@@H](O)CC[C@]34C)C1C[C@@H](Br)[C@@H]2O (stereo partly drawn),48,5,2,nt,8,nt,nt,
CCOC(=O)c1ccc(N=C(C)c2c(O)[nH]c(=O)[nH]c2=O)cc1,10,1,0,6,-12,9,nt,
CN1C(=O)C(=Cc2ccccc2OCc2ccccc2Cl)C(=O)N(C)C1=O,17,4,34,nt,50*,19,nt,PLA2 ctr=52*
COc1ccc(CCNCc2ccsc2)cc1OC,16,4,-8,11,-4,-38,nt,
CN[C@@H]1C[C@@H](c2ccc(Cl)c(Cl)c2)c2ccccc21,24,nt,-30,14,nt,nt,nt,
COc1cc(C(c2c(C)[nH]n(-c3ccccc3)c2=O)c2c(C)[nH]n(-c3ccccc3)c2=O)cc(OC)c1OC,22,53*,-3,-5,-16,1,94*,
NC(=N[N+](=O)[O-])N1CCN(C(=O)c2ccc(Cl)cc2)CC1,nt,2,nt,nt,nt,nt,nt,
CC(C)c1ccc(N=Nc2c(O)[nH]c(=O)[nH]c2=O)cc1,13,4,-4,nt,8,-9,nt,
N#Cc1c(N=CC2C(=O)NC(=S)NC2=O)sc2c1CCCC2,nt,12,nt,nt,nt,nt,nt,
CC(=O)Nc1ccc([As](=O)(O)c2ccc([N+](=O)[O-])cc2)cc1,-4,-2,-5,0,-1,6,nt,
CC(C)COC(=O)c1ccccc1C(=O)OCC(C)C,-1,1,-23,1,0,-2,nt,
COC(=O)C(O)(c1c(C)[nH]n(-c2ccccc2)c1=O)C(F)(F)F (stereo not drawn),8,85*,4,3,-5,-4,60*,
CCN(CC)c1ccc(/C=C2\C(=O)NC(=S)N(C)C2=O)o1,46,26*,36,-5,2,-1,29,
Cc1ccc(Cn2cc(C=O)c(-c3ccc(C)cc3)n2)cc1,32,4,90*,50,63*,4,nt,PLA2 ctr=60*
COC(=O)c1nc(-c2ccc3c(n2)C(=O)C(N)=C(OC)C3=O)c(N)c(-c2ccc(OC)c(OC)c2O)c1C,-1,69*,-13,-15,0,19,37,
O=C1NC(=O)C(=Cc2ccc(N3CCOCC3)o2)C(=O)N1,36,27*,-3,14,-1,8,36,
CCC(CC(c1ccccc1)c1c(O)c2ccccc2oc1=O)=NNC(N)=S (stereo not drawn),nt,-2,nt,nt,nt,nt,nt,
COc1ccc(-c2nn(CCC#N)cc2C(=O)Nc2ccccc2Br)cc1[N+](=O)[O-],20,4,5,nt,-9,0,nt,
CCN(CC)c1ccc(/C=C2\C(=O)NC(=S)N(c3ccc(OC)cc3OC)C2=O)o1,17,27*,7,nt,-4,-7,32,
COc1cc2c(cc1OC)-c1c(OC)c(OC)cc3c1C(C2)N(C)CC3 (stereo not drawn),27,28*,-9,16,-22,4,38,
SMILES,NLRP3 yeast inh,UCH37 inh,ALR H2O2 inh,NALP1 inh,ATG4B inhibitor,Calb FLC,UCH37 reconfirm,others
CCc1cccc(C)c1NC(=S)N1CC2CC(C1)c1cccc(=O)n1C2 (stereo not drawn),17,1,-6,27,7,-6,nt,
Cc1c(N=Nc2c(O)[nH]c(=S)[nH]c2=O)c(=O)n(-c2ccccc2)n1C,16,30*,40,20,-2,0,10,
CCC(C)n1c(O)c(C(c2ccccn2)c2c(O)n(C(C)CC)c(=S)[nH]c2=O)c(=O)[nH]c1=S (stereo not drawn),14,6,1,nt,3,-2,nt,
Cc1cccc(-n2c(-c3cccs3)nc3ccccc3c2=O)c1,1,-1,-4,15,49*,3,nt,ATG4B conf=58*;PLA2 ctr=46
O=c1[nH]c(=O)n(CCC2=CCCCC2)c(O)c1C=NCc1cccnc1,17,44*,-3,9,3,0,42,
CCn1nc(/C=C/c2ccccc2)nc2c(=O)n(C)c(=O)nc1-2,22,96*,nt,-2,87*,101*,100*,ATG4B conf=24;PLA2 ctr=9
Cn1c(=O)[nH]c2nncnc2c1=O,-2,30*,-23,nt,2,4,40,
Cc1ccnc(NC(=O)CCCc2ccc(N(CCCl)CCCl)cc2)n1,nt,2,nt,nt,-9,nt,nt,
COc1ccc(-n2c(/C=C/c3ccc(O)c(OC)c3)nc3ccccc3c2=O)cc1,24,2,12,18,11,8,nt,
C[C@H]1CCCC=CC2C[C@H](O)CC2[C@H](O)C=CC(=O)O1 (stereo partly drawn),nt,0,nt,nt,nt,nt,nt,
CCOP(=S)(OCC)SCCSCC,19,2,-6,nt,5,nt,nt,
CC[C@H](C)/C=C(C)/C=C/C1=CC2=C(Cl)C(=O)[C@](C)(OC(C)=O)C(=O)C2=CO1,-6,16,nt,nt,55*,nt,nt,PLA2 ctr=71*
COc1cc2c(cc1OC)C13CCN4CC5CCOC6CC(=O)N2C1C6C5CC43 (stereo not drawn),nt,3,nt,nt,-6,nt,nt,
ClCCN(CCCl)c1ccc(C2=NCCc3ccccc32)cc1,nt,2,nt,nt,40*,nt,nt,PLA2 ctr=57*
CCOc1ccc(-n2c(-c3cccs3)nc3ccccc3c2=O)cc1,3,-15,12,3,49*,2,nt,PLA2 ctr=52*
COC(=O)C1=C(c2ccc(F)cc2OCc2ccccc2)C[C@@H]2CC[C@H]1N2C(=O)NCc1ccccc1Cl,24,5,7,nt,43*,nt,nt,PLA2 ctr=62*
CC12CCC3C(CCC4CC(=O)OCC43C)C1CCC2O (stereo not drawn),nt,3,nt,nt,2,nt,nt,

# Screening data (PubChem BioAssay)
